The values below come from ChEMBL document CHEMBL1687878, “Synthesis and biological evaluation of substituted (thieno[2,3-d]pyrimidin-4-ylthio)carboxylic acids as inhibitors of human protein kinase CK2” (Eur J Med Chem, 2011).

For one test, the target named is Casein kinase II (Homo sapiens, UniProt P19784+P67870+P68400). Kind of test: Inhibition of recombinant human CK2 activity assessed as [gamma-32P]ATP incorporation into substrate peptide after 20 mins in presence of 50 uM ATP. It counts as protein-complex assay. An outline of the steps: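 Radiometric assay with 10 units of recombinant human CK2 in 20 mM Tris-HCl pH 7.5, 50 mM KCl, 10 mM MgCl2. It used 50 µM ATP plus γ-32P ATP (specific activity 100 µCi/µM) and serially diluted inhibitor, run 20 min at 30 °C. The reaction was stopped with 10% phosphoric acid, spotted on phosphocellulose paper, washed with 1% phosphoric acid and Cherenkov-counted. Percent inhibition was taken relative to the DMSO no-inhibitor control, and IC50 was derived from the dilution series.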

The target in test [1] is T1, Mitogen-activated protein kinase kinase kinase 5 (Homo sapiens) (UniProt Q99683).
T1 sequence (whole entry): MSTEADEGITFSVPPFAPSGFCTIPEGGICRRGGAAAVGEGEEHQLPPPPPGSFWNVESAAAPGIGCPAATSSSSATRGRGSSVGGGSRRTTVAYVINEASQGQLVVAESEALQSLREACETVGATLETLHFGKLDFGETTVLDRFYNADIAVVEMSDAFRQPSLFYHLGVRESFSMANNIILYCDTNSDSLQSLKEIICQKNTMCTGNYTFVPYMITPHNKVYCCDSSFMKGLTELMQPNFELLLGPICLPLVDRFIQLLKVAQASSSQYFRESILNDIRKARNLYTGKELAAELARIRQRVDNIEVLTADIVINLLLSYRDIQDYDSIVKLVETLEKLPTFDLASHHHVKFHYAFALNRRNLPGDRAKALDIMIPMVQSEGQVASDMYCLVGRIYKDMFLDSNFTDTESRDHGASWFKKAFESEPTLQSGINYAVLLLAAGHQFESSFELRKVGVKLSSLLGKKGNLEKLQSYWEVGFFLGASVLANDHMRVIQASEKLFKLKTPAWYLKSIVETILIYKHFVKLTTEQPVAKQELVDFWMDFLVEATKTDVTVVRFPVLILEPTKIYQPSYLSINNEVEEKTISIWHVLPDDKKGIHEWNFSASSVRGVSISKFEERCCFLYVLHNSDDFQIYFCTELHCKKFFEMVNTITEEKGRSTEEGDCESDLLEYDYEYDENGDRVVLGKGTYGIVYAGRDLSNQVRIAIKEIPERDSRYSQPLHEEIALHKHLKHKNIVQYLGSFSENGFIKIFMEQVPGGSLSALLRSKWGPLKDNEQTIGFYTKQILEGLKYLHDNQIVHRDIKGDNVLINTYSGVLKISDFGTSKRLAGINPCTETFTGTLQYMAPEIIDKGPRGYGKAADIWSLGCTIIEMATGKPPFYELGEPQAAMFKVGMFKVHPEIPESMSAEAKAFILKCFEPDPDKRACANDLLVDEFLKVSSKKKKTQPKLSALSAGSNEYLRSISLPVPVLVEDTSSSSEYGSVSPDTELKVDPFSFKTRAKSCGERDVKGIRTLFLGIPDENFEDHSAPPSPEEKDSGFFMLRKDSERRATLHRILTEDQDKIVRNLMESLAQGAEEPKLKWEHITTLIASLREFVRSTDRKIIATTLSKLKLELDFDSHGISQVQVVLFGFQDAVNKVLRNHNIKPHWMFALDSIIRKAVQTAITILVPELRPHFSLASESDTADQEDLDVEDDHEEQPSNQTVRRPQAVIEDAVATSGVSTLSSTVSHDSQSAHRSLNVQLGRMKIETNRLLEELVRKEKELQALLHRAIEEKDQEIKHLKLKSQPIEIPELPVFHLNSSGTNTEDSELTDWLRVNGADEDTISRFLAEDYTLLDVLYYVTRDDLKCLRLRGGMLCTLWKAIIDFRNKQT
Nature of the test: Inhibition of recombinant human Ask1 kinase assessed as residual activity at 10 uM in presence of 100 uM ATP. An outline of the steps:
(§1)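 Inhibitor was tested at 10 µM with a final ATP of 100 µM. Residual activity is expressed as a percentage of the control without inhibitor.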

Test [2] in a line: Competitive inhibition of recombinant human CK2 activity by Lineweaver-Burk plot analysis.
Test [3] addresses Fibroblast growth factor receptor 1 (Homo sapiens) (UniProt P11362). Kind of test: Inhibition of recombinant human FGFR1 kinase assessed as residual activity at 10 uM in presence of 100 uM ATP. An outline of the steps: as §1
Test [4] concerns the target Casein kinase II (Homo sapiens) (UniProt P67870+P68400+P19784). Nature of the test: Inhibition of recombinant human CK2 kinase assessed as residual activity at 10 uM in presence of 100 uM ATP. It counts as protein-complex assay. An outline of the steps:
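CK2 residual activity was measured with 10 µM inhibitor and a final ATP of 100 µM. It is expressed as a percentage of the no-inhibitor control.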

The target of test [5] is Rho-associated protein kinase 1 (Homo sapiens) (UniProt Q13464). Nature of the test: Inhibition of recombinant human Rock1 kinase assessed as residual activity at 10 uM in presence of 100 uM ATP. An outline of the steps:
as §1

Test [6] has as its target T2, Aurora kinase A (Homo sapiens) (UniProt O14965).
T2 sequence (whole entry): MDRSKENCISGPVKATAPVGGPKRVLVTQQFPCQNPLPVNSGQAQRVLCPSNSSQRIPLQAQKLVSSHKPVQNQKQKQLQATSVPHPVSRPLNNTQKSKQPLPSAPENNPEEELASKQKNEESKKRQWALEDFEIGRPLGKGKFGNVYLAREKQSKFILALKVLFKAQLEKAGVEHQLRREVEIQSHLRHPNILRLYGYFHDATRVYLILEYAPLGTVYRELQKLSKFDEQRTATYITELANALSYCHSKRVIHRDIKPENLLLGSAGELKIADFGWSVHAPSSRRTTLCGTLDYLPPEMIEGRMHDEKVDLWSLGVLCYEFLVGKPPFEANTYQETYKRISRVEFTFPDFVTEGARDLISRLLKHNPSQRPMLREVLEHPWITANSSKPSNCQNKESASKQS
Nature of the test: Inhibition of recombinant human Aurora A kinase assessed as residual activity at 10 uM in presence of 100 uM ATP. An outline of the steps:
as §1

In test [7] the target is Mitogen-activated protein kinase 10 (Homo sapiens) (UniProt P53779). Nature of the test: Inhibition of recombinant human Jnk3 kinase assessed as residual activity at 10 uM in presence of 100 uM ATP. An outline of the steps: as §1
Test [8] deals with Angiopoietin-1 receptor (Homo sapiens) (UniProt Q02763). Nature of the test: Inhibition of recombinant human Tie2 kinase assessed as residual activity at 10 uM in presence of 100 uM ATP. An outline of the steps: as §1
Test [9] has as its target Hepatocyte growth factor receptor (Homo sapiens) (UniProt P08581). Nature of the test: Inhibition of recombinant human Met kinase assessed as residual activity at 10 uM in presence of 100 uM ATP. An outline of the steps:
as §1

Where only a bound is given, the exact number is not on record here.

Sequence of Casein kinase II (P67870 whole entry): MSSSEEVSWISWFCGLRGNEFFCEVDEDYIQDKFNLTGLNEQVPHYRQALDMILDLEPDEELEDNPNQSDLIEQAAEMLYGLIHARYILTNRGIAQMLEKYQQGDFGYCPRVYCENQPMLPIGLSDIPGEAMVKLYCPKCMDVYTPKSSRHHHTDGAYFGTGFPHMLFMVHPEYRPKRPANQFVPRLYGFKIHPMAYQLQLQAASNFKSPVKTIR
Sequence of Casein kinase II (P68400 whole entry): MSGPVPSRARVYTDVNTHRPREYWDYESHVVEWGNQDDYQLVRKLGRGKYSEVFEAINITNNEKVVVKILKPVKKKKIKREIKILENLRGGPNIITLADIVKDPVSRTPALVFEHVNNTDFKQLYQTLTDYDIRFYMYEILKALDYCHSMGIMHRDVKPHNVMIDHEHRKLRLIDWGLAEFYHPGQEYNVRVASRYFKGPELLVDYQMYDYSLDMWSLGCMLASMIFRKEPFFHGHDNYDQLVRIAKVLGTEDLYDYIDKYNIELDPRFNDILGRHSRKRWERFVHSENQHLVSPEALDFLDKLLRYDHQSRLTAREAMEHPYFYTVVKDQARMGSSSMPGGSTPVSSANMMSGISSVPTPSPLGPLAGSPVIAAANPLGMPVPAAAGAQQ
Sequence of Casein kinase II (P19784 whole entry): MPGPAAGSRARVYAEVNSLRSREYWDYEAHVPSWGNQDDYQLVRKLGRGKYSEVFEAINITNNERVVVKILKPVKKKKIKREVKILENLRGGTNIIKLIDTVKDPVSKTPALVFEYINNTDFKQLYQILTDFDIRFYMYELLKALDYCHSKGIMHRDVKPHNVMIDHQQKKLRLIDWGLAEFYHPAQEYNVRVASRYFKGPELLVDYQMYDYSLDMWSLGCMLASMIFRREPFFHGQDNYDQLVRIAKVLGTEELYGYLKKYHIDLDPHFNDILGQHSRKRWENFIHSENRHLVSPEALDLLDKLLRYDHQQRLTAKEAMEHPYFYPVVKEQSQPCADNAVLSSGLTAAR
Sequence of Mitogen-activated protein kinase 10 (Homo sapiens) (P53779 whole entry): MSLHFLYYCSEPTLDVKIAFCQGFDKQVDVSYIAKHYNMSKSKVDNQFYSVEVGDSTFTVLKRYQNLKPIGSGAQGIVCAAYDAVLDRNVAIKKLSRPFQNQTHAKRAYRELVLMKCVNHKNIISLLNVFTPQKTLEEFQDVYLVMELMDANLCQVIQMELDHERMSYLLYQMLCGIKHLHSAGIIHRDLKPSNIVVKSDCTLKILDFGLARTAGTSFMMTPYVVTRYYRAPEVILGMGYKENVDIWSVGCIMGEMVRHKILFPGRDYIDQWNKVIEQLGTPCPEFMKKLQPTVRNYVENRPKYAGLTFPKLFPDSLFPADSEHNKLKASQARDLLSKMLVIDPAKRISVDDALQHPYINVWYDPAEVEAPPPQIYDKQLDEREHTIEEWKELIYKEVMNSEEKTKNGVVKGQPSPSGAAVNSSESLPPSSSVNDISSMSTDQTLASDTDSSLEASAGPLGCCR
Sequence of Rho-associated protein kinase 1 (Homo sapiens) (Q13464 2-1354 limits assumed): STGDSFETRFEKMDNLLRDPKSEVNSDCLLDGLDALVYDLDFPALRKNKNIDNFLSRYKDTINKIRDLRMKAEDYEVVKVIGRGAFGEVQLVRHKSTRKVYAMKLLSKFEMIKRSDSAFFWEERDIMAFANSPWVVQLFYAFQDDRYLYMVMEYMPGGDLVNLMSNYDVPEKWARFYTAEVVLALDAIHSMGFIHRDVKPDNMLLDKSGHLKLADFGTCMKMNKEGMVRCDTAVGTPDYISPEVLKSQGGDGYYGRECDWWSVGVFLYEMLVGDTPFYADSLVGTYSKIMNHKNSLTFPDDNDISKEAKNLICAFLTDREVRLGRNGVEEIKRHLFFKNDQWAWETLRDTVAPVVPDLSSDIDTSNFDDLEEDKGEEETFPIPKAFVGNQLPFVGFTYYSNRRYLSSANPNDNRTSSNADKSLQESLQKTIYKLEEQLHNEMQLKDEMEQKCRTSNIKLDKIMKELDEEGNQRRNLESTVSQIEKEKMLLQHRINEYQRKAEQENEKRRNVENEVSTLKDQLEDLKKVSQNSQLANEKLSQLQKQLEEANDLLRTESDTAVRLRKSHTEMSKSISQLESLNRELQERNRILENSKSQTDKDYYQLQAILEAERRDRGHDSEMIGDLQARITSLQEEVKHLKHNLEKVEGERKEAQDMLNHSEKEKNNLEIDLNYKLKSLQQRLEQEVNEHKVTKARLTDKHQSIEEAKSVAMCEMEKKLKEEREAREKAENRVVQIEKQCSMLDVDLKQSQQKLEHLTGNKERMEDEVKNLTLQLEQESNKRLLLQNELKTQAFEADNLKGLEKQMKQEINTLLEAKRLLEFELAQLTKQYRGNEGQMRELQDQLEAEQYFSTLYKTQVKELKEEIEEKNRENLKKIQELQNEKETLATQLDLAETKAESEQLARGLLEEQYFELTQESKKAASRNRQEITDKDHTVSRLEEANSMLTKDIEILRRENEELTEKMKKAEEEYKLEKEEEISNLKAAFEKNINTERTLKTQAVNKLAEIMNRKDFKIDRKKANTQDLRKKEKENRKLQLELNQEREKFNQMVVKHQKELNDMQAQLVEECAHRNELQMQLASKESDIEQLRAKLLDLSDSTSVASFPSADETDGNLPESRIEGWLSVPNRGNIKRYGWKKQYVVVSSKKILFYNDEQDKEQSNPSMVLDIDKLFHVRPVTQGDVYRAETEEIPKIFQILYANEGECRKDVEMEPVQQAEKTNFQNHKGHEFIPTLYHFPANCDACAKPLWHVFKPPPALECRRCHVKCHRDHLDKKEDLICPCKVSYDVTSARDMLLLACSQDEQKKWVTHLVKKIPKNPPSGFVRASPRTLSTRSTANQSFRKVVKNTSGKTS
Sequence of Fibroblast growth factor receptor 1 (Homo sapiens) (P11362 22-822 limits assumed): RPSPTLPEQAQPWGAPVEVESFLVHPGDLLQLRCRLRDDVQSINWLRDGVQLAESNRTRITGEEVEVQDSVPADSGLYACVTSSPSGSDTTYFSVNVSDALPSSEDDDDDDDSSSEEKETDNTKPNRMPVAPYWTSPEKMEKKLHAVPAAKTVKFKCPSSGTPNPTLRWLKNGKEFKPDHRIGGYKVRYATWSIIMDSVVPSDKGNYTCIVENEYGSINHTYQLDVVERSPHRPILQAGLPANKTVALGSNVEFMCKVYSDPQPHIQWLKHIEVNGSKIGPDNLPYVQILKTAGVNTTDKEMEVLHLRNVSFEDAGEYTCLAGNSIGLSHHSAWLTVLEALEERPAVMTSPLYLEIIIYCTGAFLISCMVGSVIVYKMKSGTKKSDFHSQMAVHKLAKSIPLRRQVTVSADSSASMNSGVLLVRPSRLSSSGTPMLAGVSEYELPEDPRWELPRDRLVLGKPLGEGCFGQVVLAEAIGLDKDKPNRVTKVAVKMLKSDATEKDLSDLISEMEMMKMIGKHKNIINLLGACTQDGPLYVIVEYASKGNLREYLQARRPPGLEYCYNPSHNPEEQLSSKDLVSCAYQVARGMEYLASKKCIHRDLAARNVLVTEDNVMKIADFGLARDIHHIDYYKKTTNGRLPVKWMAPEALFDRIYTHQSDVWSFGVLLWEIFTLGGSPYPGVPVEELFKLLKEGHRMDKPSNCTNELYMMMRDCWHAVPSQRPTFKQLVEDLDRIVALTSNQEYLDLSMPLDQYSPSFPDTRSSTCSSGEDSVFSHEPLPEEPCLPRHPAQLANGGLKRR
Sequence of Angiopoietin-1 receptor (Homo sapiens) (Q02763 whole entry): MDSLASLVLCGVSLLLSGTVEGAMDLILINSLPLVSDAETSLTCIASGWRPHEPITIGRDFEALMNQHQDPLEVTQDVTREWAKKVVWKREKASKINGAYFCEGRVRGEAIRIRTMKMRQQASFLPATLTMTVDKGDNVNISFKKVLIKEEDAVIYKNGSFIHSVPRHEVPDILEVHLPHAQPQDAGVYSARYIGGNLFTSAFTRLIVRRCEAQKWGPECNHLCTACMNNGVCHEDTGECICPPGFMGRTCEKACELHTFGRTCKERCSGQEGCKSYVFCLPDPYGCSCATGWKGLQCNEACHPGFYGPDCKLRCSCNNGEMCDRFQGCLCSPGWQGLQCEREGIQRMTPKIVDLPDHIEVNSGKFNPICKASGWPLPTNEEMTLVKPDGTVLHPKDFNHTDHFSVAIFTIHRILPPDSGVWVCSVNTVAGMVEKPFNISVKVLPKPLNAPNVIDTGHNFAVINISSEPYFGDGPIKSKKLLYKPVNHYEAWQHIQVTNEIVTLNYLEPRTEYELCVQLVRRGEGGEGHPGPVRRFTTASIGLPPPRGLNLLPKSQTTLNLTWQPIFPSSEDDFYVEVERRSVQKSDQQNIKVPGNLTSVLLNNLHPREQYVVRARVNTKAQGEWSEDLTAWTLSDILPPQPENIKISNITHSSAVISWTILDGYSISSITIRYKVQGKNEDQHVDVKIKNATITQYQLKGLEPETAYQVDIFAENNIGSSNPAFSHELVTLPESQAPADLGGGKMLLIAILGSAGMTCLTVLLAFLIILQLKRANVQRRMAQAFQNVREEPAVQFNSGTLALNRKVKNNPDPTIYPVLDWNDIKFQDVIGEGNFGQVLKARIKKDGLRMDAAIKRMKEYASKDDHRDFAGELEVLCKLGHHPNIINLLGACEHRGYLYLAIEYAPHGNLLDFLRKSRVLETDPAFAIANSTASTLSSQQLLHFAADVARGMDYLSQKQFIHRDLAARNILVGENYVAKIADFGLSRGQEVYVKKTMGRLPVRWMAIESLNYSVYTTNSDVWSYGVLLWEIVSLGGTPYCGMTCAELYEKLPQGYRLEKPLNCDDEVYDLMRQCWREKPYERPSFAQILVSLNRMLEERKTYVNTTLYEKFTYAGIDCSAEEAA

By IC50 is commonly meant the midpoint of a concentration-inhibition curve. In the case of `Cc1ccc(-c2csc3ncnc(SCCC(=O)O)c23)cc1C`, at Casein kinase II, the IC50 was determined as 0.175 µM.

Take `Cc1sc2ncnc(SCC(=O)O)c2c1C`: on Casein kinase II, the IC50 came out at 17.8 µM.

On to `CCC(Sc1ncnc2scc(-c3ccc(C)cc3)c12)C(=O)O` (stereo not given), for which the IC50 at Casein kinase II is over 33 µM.

Take `CC(Sc1ncnc2scc(-c3ccccc3)c12)C(=O)O` (stereo not given): the IC50 on Casein kinase II is 23 µM.

For the compound `O=C(O)CSc1ncnc2scc(-c3ccccc3)c12`, at Casein kinase II, the IC50 stood at 30 µM.

As for `Cc1cc2c(SCCC(=O)O)ncnc2s1`, the IC50 on Casein kinase II was found to be 7 µM.

For the compound `CC1CCc2c(sc3ncnc(SC(C)C(=O)O)c23)C1` (stereo not given), the IC50 on Casein kinase II is 20 µM.

Regarding `O=C(O)CCCSc1ncnc2sc3c(c12)CCCC3`, on Casein kinase II, the IC50 was over 33 µM.

For orientation: Ki means a measure of affinity in units of concentration, obtained from inhibition or displacement. As to `Cc1ccc(-c2csc3ncnc(SCCC(=O)O)c23)cc1`, the Activity in test [1] was determined as 92%; in [3] it was 92%; in [4], 0.72%; in [5], 126%; in [6], 23%; in test [7] it was 104%. The figures for the Activity in test [8] and in [9] were 70% and 114%, respectively. Further, the Ki in test [2] worked out at 0.04 µM. For the same compound, the IC50 at Casein kinase II came to 0.1 µM.

Turning to `CC1CCc2c(sc3ncnc(SCC(=O)O)c23)C1` (stereo not given), the IC50 on Casein kinase II is 1.78 µM.

In the case of `O=C(O)c1ccc(CSc2ncnc3sc4c(c23)CCCC4)cc1`, at Casein kinase II, the IC50 is over 33 µM.

Turning to `O=C(O)CSc1ncnc2sc(-c3ccccc3)cc12`, the IC50 on Casein kinase II was 1.25 µM.

On to `CCC(Sc1ncnc2sc3c(c12)CCCC3)C(=O)O` (stereo not given), for which, on Casein kinase II, the IC50 was over 33 µM.

Turning to `Cc1sc2ncnc(SCc3cccc(C(=O)O)c3)c2c1C`, the IC50 on Casein kinase II amounted to 17.8 µM.

For the compound `Cc1nc(SCCC(=O)O)c2c3c(sc2n1)CCCC3`, at Casein kinase II, the IC50 was determined as 15.8 µM.

As for `Cc1nc(SCCC(=O)O)c2cc(-c3ccccc3)sc2n1`, the IC50 at Casein kinase II was found to be 3.5 µM.

With `Cc1sc2ncnc(SCCC(=O)O)c2c1C`, at Casein kinase II, the IC50 turned out to be 11.3 µM.

For the compound `CCC(Sc1ncnc2scc(-c3ccc(Cl)cc3)c12)C(=O)O` (stereo not given), the IC50 on Casein kinase II is over 33 µM.

Consider `CC(Sc1ncnc2sc3c(c12)CCCC3)C(=O)O` (stereo not given), for which the IC50 at Casein kinase II was 17 µM.

As to `O=C(O)CCSc1ncnc2scc(-c3ccc(Cl)cc3)c12`, the IC50 at Casein kinase II came out at 0.175 µM.

`Cc1sc2ncnc(SC(C)C(=O)O)c2c1C` (stereo not given): on Casein kinase II, the 50% inhibitory concentration (IC50) was over 33 µM.

For the compound `O=C(O)CSc1ncnc2scc(-c3ccc(Cl)cc3)c12`, the IC50 at Casein kinase II turned out to be 32 µM.

For the compound `CCOc1ccc(-c2csc3ncnc(SCCC(=O)O)c23)cc1`, the Activity in [1] came out at 100%; in test [3] it was 99%; in test [4], 0.86%; in [5], 115%; in test [6] it was 48%; in test [7] it was 94%. Also, the Activity in test [8] came out at 76%; in test [9], 115%. Also, the IC50 at Casein kinase II is 0.125 µM.

As to `O=C(O)CCSc1ncnc2scc(-c3ccc(F)cc3)c12`, on Casein kinase II, the IC50 is 1.2 µM.

`Cc1cc2c(SCC(=O)O)ncnc2s1`: the IC50 at Casein kinase II was found to be 4 µM.

As for `Cc1ccc(-c2csc3ncnc(SC(C)C(=O)O)c23)cc1` (stereo not given), the half-maximal inhibitory concentration (IC50) on Casein kinase II was found to be 31 µM.

As for `Cc1sc2ncnc(SCC(=O)O)c2c1-c1ccccc1`, the IC50 at Casein kinase II was over 33 µM.

As to `O=C(O)CSc1ncnc2scc(-c3ccc(Br)cc3)c12`, the IC50 on Casein kinase II is 14 µM.
